The record followed here is ChEMBL document CHEMBL1821694, “Design and synthesis of novel amide AKT1 inhibitors with selectivity over CDK2” (Bioorg Med Chem Lett, 2011).

The structures appear in SMILES notation.

As a reminder, the IC50 is the midpoint of a concentration-inhibition curve. The clearance is the volume of plasma or blood freed of the substance per unit of time. A low value points to a low capacity for elimination.

Data set [1] deals with T1, RAC-alpha serine/threonine-protein kinase (Homo sapiens, UniProt P31749). Put plainly: Inhibition of AKT1.
T1 sequence (P31749 whole entry): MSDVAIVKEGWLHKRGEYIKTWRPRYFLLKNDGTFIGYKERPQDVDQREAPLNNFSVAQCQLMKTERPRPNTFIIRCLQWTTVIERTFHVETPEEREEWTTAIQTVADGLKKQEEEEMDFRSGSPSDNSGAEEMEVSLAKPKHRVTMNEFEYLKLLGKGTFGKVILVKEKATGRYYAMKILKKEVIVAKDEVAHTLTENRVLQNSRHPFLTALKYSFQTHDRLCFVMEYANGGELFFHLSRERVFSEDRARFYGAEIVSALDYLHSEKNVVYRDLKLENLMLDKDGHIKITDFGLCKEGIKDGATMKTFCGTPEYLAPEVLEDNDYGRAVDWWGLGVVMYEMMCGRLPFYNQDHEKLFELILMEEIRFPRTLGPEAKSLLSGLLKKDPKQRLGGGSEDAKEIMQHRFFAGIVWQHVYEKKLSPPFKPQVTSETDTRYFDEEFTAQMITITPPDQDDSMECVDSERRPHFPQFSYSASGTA
The target of data set [2] is Cyclin-dependent kinase 2 (Homo sapiens, UniProt P24941). Put plainly: Inhibition of CDK2.
Data set [3] in a line: Inhibition of PKA.
The target in data set [4] is T1, RAC-alpha serine/threonine-protein kinase. Put plainly: Inhibition of AKT1-mediated PRAS40 phosphorylation in human U87MG cells after 1 hr in presence of 5% FBS by ELISA assay. In kind it is cell-based, U-87MG ATCC. Put shortly:
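U87MG cells kept in medium with 5% FBS; inhibitor added as threefold serial dilutions, 1 h incubation at 37 °C, then phospho-PRAS40 measured. Values are means ± SD, n ≥ 3.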
In general terms: An ELISA detects its analyte on a solid surface through an enzyme-linked reagent.

Data set [5] in a line: Metabolic stability in human liver microsomes assessed as compound turnover. The class given is ADME, Microsome. The following applies: read-out: Activity. In general terms: Liver microsomes are vesicles of endoplasmic reticulum, rich in cytochrome P450 enzymes.
A short description of data set [6]: Clearance in rat. The following applies: in vivo. In kind it is ADME, organism-based.
Data set [7] relates to Liver microsomes. Kind of data set: Metabolic stability in rat liver microsome. The class given is ADME.

Regarding `O=C(NC(c1cncnc1)c1ccc(Cl)c(Cl)c1)c1ccc2cnccc2c1` (racemic), the IC50 in data set [1] is 12700 nM; in data set [2], > 25000 nM; in data set [3] it was 3410 nM.
Turning to `O=C(NC(c1ccc(F)c(F)c1)C1CCNCC1)c1ccc2cnccc2c1` (racemic), the IC50 was 2680 nM in data set [1], > 25000 nM in data set [2] and 160 nM in data set [3].
Turning to `N[C@H](CNc1nnc(-c2ccc3c(c2)CC(=O)N3)s1)Cc1ccc(C(F)(F)F)cc1`, the IC50 in data set [1] is 20 nM; in data set [4], 300 nM; in data set [2], 190 nM; in data set [3] it was 170 nM.
With `O=C(NC(c1ccc2ccccc2c1)C1CCNCC1)c1ccc2cnccc2c1` (racemic), the IC50 in data set [1] was 400 nM; in data set [2], > 25000 nM; in data set [3], 260 nM.
Turning to `O=C(NC(c1cccc(Cl)c1Cl)C1CCNCC1)c1ccc2cnccc2c1` (racemic), the concentration for half-maximal inhibition (IC50) in data set [1] was 120 nM; in data set [2], > 25000 nM; in data set [3], 100 nM.
On to `O=C(NC(c1ccc(Cl)c(Cl)c1)C1CCCNC1)c1ccc2cnccc2c1` (stereo not drawn), for which the IC50 was 20 nM in data set [1] and 21000 nM in data set [2].
For `O=C(N[C@@H](c1ccc(Cl)c(Cl)c1)C1CCN(Cc2ccc(C(F)(F)F)cc2)CC1)c1ccc2cnccc2c1`, the results for the IC50 in data set [1], in data set [2] and in data set [3] were 2300 nM, > 25000 nM and 980 nM, respectively.
As to `O=C(NC(c1nccs1)C1CCNCC1)c1ccc2cnccc2c1` (racemic), the IC50 was 1570 nM in data set [1], > 25000 nM in data set [2] and 1070 nM in data set [3].
On to `O=C(NC(c1ccc(Cl)c(-c2ccccc2)c1)C1CCNCC1)c1ccc2cnccc2c1` (racemic), for which the IC50 in data set [1] was 200 nM; in data set [2], > 25000 nM; in data set [3] it was 220 nM.
Regarding `O=C(NC(c1ccc(Cl)c(Cl)c1)C1CCCCC1)c1ccc2cnccc2c1` (racemic), the results for the IC50 in data set [1], in data set [2] and in data set [3] were 5800 nM, > 25000 nM and > 25000 nM, respectively.
As to `O=C(NC(c1ccc(Cl)c(Cl)c1)C1CCNCC1)c1ccc2[nH]ncc2c1` (racemic), the IC50 in data set [1] stood at 250 nM; in data set [3] it was 290 nM.
`CN1CC([C@@H](NC(=O)c2ccc3cnccc3c2)c2ccc(Cl)c(Cl)c2)C1`: the IC50 in data set [1] turned out to be 7 nM; in data set [2], 360 nM; in data set [3], 10 nM.
With `N[C@H](CNC(=O)c1ccc2cnccc2c1)Cc1ccc(C(F)(F)F)cc1`, the values for the half-inhibitory concentration (IC50) in data set [1], in data set [2] and in data set [3] were 3380 nM, > 25000 nM and 1560 nM, respectively.
`O=C(N[C@@H](c1ccc(Cl)c(Cl)c1)C1CNC1)c1ccc2cnccc2c1`: the metabolised in data set [5] was found to be 10.9%. Besides, the concentration for half-maximal inhibition (IC50) is 7 nM in data set [1], 240 nM in data set [4], 690 nM in data set [2] and 10 nM in data set [3]. This compound gave a clearance in data set [6] of 173 mL/min/kg. Also, in data set [7], the Stability was determined as 33.4%.
Turning to `N#Cc1cc(C(NC(=O)c2ccc3cnccc3c2)C2CCNCC2)ccc1Cl` (racemic), the IC50 in data set [1] is 80 nM; in data set [2], > 25000 nM; in data set [3] it was 160 nM.
Turning to `O=C(NC(c1ccc(Cl)c(Cl)c1)C1CCNCC1)c1ccc2[nH]c(=O)oc2c1` (racemic), the IC50 in data set [1] is 460 nM; in data set [3], 13700 nM.
As to `O=C(NC(c1ccccc1)C1CCNCC1)c1ccc2cnccc2c1` (racemic), the IC50 was 850 nM in data set [1], 19700 nM in data set [2] and 250 nM in data set [3].
With `O=C(NC(c1ccc(Cl)cc1)C1CCNCC1)c1ccc2cnccc2c1` (racemic), the IC50 in data set [1] is 190 nM; in data set [2], > 25000 nM; in data set [3], 130 nM.
`O=C(NC(c1ccncc1)c1ccc(Cl)c(Cl)c1)c1ccc2cnccc2c1` (racemic): the IC50 is 20400 nM in data set [1], > 25000 nM in data set [2] and > 25000 nM in data set [3].
As for `O=C(NC(c1ccc(Cl)c(Cl)c1)C1CCNCC1)c1ccc2cnncc2c1` (single isomer, unassigned), the IC50 in data set [1] was determined as 330 nM; in data set [3] it was 850 nM.
Turning to `COc1ccc(C(NC(=O)c2ccc3cnccc3c2)C2CCNCC2)cc1F` (racemic), the IC50 was 1510 nM in data set [1], > 25000 nM in data set [2] and 130 nM in data set [3].
Turning to `O=C(NC(c1ccc(Cl)c(Cl)c1)C1CCNC1)c1ccc2cnccc2c1` (mixture of isomers), the 50% inhibitory concentration (IC50) in data set [1] was 30 nM; in data set [2], > 25000 nM; in data set [3] it was 10 nM.
In the case of `O=C(N[C@H](c1ccc(Cl)c(Cl)c1)C1CNC1)c1ccc2cnccc2c1`, the results for the IC50 in data set [1], in data set [2] and in data set [3] were 110 nM, 9800 nM and 30 nM, respectively.
For `CC(C)CN1CCC([C@@H](NC(=O)c2ccc3cnccc3c2)c2ccc(Cl)c(Cl)c2)CC1` the same measures were 2140 nM, > 25000 nM and 2010 nM.
Turning to `O=C(NC(c1cnc(Cl)c(Cl)c1)C1CCNCC1)c1ccc2cnccc2c1` (racemic), the IC50 was 140 nM in data set [1], > 25000 nM in data set [2] and 230 nM in data set [3].
With `O=C(NC(c1ccc(Cl)c(Cl)c1)C1CCNCC1)c1ccc2cnccc2c1` (racemic), the values for the IC50 in data set [1], in data set [2] and in data set [3] were 40 nM, > 25000 nM and 50 nM, respectively.
Regarding `O=C(NC(c1cccc(Cl)c1)C1CCNCC1)c1ccc2cnccc2c1` (racemic), the half-maximal inhibitory concentration (IC50) in data set [1] is 70 nM; in data set [2], > 25000 nM; in data set [3] it was 30 nM.
As to `O=C1Cc2cc(C(=O)NC(c3ccc(Cl)c(Cl)c3)C3CCNCC3)ccc2N1` (racemic), the values for the IC50 in data set [1] and in data set [3] were 350 nM and 1150 nM, respectively.
As for `O=C(NC(c1ccc(Cl)c(F)c1)C1CCNCC1)c1ccc2cnccc2c1` (racemic), the IC50 was 40 nM in data set [1] and > 25000 nM in data set [2].
As to `COc1ccc(-c2cc3cnccc3cc2C(=O)NC(c2ccc(Cl)c(Cl)c2)C2CCNCC2)cc1` (racemic), the IC50 came to 6850 nM in data set [1] and 670 nM in data set [3].
Turning to `O=C(NC(c1ccc(Cl)c(Cl)c1)C1CCNCC1)c1ccc2cnc(F)cc2c1` (racemic), in data set [5], the metabolised was found to be 10%. Moreover, the IC50 is 20 nM in data set [1], 390 nM in data set [4], > 25000 nM in data set [2] and 90 nM in data set [3]. Besides, the clearance in data set [6] was 58.3 mL/min/kg. This compound displayed a Stability in data set [7] of 15.9%.
As for `COc1cc2cnccc2cc1C(=O)NC(c1ccc(Cl)c(Cl)c1)C1CCNCC1` (racemic), the IC50 is 39 nM in data set [1] and 30 nM in data set [3].
Regarding `O=C(N[C@@H](c1ccc(Cl)c(Cl)c1)C1CCN(Cc2ccccc2)CC1)c1ccc2cnccc2c1`, the IC50 is 240 nM in data set [1], > 25000 nM in data set [2] and 390 nM in data set [3].
As for `N[C@H](CNc1nnc(-c2ccc3cnccc3c2)s1)Cc1ccc(C(F)(F)F)cc1`, the results for the IC50 in data set [2] and in data set [3] were 50 nM and 6 nM, respectively.
Compound `O=C(NC(c1ccc(Cl)c(Cl)c1)C1CCNCC1)c1ccc2cnc(Cl)cc2c1` (racemic) registered an IC50 in data set [1] of 140 nM.
